Results on 29 compounds are retold here after ChEMBL document CHEMBL3232757, “Structure-activity relationships for withanolides as inducers of the cellular heat-shock response” (J Med Chem, 2014).

Peptide text beside a SMILES is read from it. * marks the point of attachment. Cbz = O=C(OCc1ccccc1)* Some results are limits rather than exact numbers.

Assay [1] has as its target Heat shock 70 kDa protein 6 (Homo sapiens) (UniProt P17066). As to the kind of experiment: Induction of […] (unknown origin)-mediated heat shock response expressed in human 293T cells coexpressing GFP assessed as heat shock index after overnight incubation by luciferase reporter gene assay relative to control. Type of assay: cell-based. The procedure, abridged:
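293T cells transduced with a lentiviral EGFP–firefly luciferase fusion under HSP70B′ promoter elements, enriched by heat shock (42 °C, 1 h) plus FACS, then reverse-sorted to remove constitutive expressers. Cells in DMEM/10% FBS were seeded at 20 000/well and given serial dilutions next day, quadruplicate wells, overnight. Read by Steady-Glo luminescence. Index = [Log2(treated/control)]/concentration (μM) at maximal response.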

Assay [2] can be described thus: Cytotoxicity against human CHP100 cells assessed as inhibition of cell survival after 24 hrs by MTT assay. Type of assay: functional, cell-based. The following applies: CHP100, 24 h.
Assay [3] is described as follows: Cytotoxicity against human NCI-H929 cells after 3 days by Alamar blue assay. It counts as functional, cell-based. The following applies: NCI-H929, 72 h.
The nature of assay [4]: Cytotoxicity against human CHP100 cells assessed as inhibition of cell survival at 4 uM after 24 hrs by MTT assay relative to control. Type of assay: functional. The following applies: CHP100, 24 h.

Sequence of Heat shock 70 kDa protein 6 (Homo sapiens) (P17066 whole entry, the tested form may be a part): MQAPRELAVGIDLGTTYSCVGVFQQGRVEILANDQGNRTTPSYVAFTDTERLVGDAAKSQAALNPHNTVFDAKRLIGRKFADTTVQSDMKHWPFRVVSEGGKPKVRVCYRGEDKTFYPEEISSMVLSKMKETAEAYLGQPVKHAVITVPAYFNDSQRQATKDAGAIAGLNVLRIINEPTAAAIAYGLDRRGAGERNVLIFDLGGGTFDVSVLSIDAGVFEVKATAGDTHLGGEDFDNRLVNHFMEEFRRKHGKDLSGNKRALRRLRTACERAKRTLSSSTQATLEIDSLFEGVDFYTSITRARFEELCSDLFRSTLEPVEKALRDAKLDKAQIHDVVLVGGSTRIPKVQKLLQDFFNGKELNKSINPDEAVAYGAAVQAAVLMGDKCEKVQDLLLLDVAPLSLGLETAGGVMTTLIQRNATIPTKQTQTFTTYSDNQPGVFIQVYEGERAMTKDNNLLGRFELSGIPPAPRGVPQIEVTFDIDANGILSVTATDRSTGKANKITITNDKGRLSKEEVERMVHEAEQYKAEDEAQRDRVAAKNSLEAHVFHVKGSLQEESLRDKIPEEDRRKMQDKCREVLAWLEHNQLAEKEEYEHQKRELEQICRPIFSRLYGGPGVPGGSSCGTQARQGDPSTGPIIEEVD

Usually IC50 stands for the concentration that inhibits the measured activity by half. A word on the inhibition: it is the change of the read-out against control, counted positive when it falls. Regarding `CC(=O)OCC1=C(C)C[C@H]([C@@H](C)[C@H]2CC[C@H]3[C@@H]4C[C@H]5O[C@]56[C@@H](O)C=CC(=O)[C@]6(C)[C@H]4CC[C@]23C)OC1=O`, the Activity entry in assay [1] was “Dose-dependent effect”. In addition, in assay [1], the fold change (FC) came to 3.81. For the same compound, the IC50 in assay [2] stood at 0.23 µM; in assay [3] it was 0.25 µM. The inhibition at 4 µM in assay [4] was over 80%.

As to `CC1=C(CO)C(=O)O[C@@H]([C@@H](C)[C@H]2CC[C@H]3[C@@H]4C[C@H]5O[C@]56[C@@H](O)[C@@H](n5cnc7c(N)ncnc75)CC(=O)[C@]6(C)[C@H]4CC[C@]23C)C1`, the fold change (FC) in assay [1] was determined as 0. In addition, the half-maximal inhibitory concentration (IC50) in assay [3] is 0.61 µM.

Take `CC1=C(CO)C(=O)O[C@@H]([C@@H](C)[C@H]2CC[C@H]3[C@@H]4C[C@H]5O[C@]56[C@@H](O)[C@@H](N=[N+]=[N-])CC(=O)[C@]6(C)[C@H]4CC[C@]23C)C1`: the fold change (FC) in assay [1] is 0. Also, the IC50 in assay [2] came out at 0.81 µM; in assay [3], 1.65 µM. Besides, the inhibition at 4 µM in assay [4] was over 80%.

Turning to `CC(=O)OCC1=C(C)C[C@H]([C@@H](C)[C@H]2CC[C@H]3[C@@H]4C[C@H]5O[C@]56[C@@H](OC(C)=O)[C@@H](OS(=O)(=O)O)CC(=O)[C@]6(C)[C@H]4CC[C@]23C)OC1=O`, the fold change (FC) in assay [1] was 0.78. The results for the IC50 in assay [2] and in assay [3] were 0.39 µM and 1.04 µM, respectively. The inhibition at 4 µM in assay [4] was over 80%.

With `CC1=C(CO)C(=O)O[C@@H]([C@@H](C)[C@H]2CC[C@H]3[C@@H]4CC=C5C[C@@H](O)C[C@H](O)[C@]5(C)[C@H]4CC[C@]23C)C1`, in assay [1], the fold change (FC) amounted to 0. The compound also displayed an IC50 in assay [3] of 4.96 µM.

`CC(=O)OCC1=C(C)C[C@H]([C@@H](C)[C@H]2CC[C@H]3[C@@H]4[C@@H]5O[C@@H]5[C@@]5(O)CC=CC(=O)[C@]5(C)[C@H]4CC[C@]23C)OC1=O`: the fold change (FC) in assay [1] was 0. In assay [3], this compound came in with an IC50 of over 10 µM.

With `CC1=C(CO)C(=O)O[C@@H]([C@@H](C)[C@H]2CC[C@H]3[C@@H]4C[C@H]5O[C@]56[C@H](O)C=CC(=O)[C@]6(C)[C@H]4CC[C@]23C)C1`, the fold change (FC) in assay [1] amounted to 1.68. For the same compound, the half-inhibitory concentration (IC50) in assay [2] is 0.93 µM; in assay [3], 0.28 µM. Further, the inhibition at 4 µM in assay [4] is over 80%.

Consider `CC1=C(CO)C(=O)O[C@@H]([C@@H](C)[C@H]2CC[C@H]3[C@@H]4CC=C5[C@@H](O)C=CC(=O)[C@]5(C)[C@H]4CC[C@]23C)C1`, for which, in assay [1], the fold change (FC) stood at 0. The IC50 in assay [3] worked out at 5.09 µM.

For `CC(=O)O[C@H]1C=CC(=O)[C@]2(C)[C@H]3CC[C@]4(C)[C@@H]([C@H](C)[C@H]5CC(C)=C(C)C(=O)O5)CC[C@H]4[C@@H]3C[C@H]3O[C@]132`, the fold change (FC) in assay [1] stood at 1.53. Further, the IC50 came to 0.76 µM in assay [2] and 0.43 µM in assay [3]. Besides, in assay [4], the inhibition at 4 µM is over 80%.

In the case of `CC(=O)OCC1=C(C)C[C@H]([C@@H](C)[C@H]2CC[C@H]3[C@@H]4C[C@H](OC(C)=O)[C@]5(O)[C@@H](OC(C)=O)C=CC(=O)[C@]5(C)[C@H]4CC[C@]23C)OC1=O`, the fold change (FC) in assay [1] was 0.74. In assay [3], this compound displayed an IC50 of 2.29 µM.

Turning to `CC(=O)OCC1=C(C)C[C@H]([C@@H](C)[C@H]2CC[C@H]3[C@@H]4CC=C5C(OC(C)=O)C=CC(=O)[C@]5(C)[C@H]4CC[C@]23C)OC1=O` (single isomer, unassigned), the fold change (FC) in assay [1] was 0.9. The IC50 came out at 0.53 µM in assay [2] and 1.63 µM in assay [3]. For the same compound, the inhibition at 4 µM in assay [4] was over 80%.

In the case of `CC1=C(CO)C(=O)O[C@@H]([C@@H](C)[C@H]2CC[C@H]3[C@@H]4C[C@H]5O[C@]56[C@@H](O)CCC(=O)[C@]6(C)[C@H]4CC[C@]23C)C1`, the fold change (FC) in assay [1] is 0. The compound also had a half-maximal inhibitory concentration (IC50) in assay [3] of over 10 µM.

In the case of `CC(=O)OCC1=C(C)C[C@H]([C@@H](C)[C@H]2C[C@@H](OC(C)=O)[C@H]3[C@@H]4C[C@H]5O[C@]56[C@@H](OC(C)=O)C=CC(=O)[C@]6(C)[C@H]4CC[C@@]32C)OC1=O`, the fold change (FC) in assay [1] is 1.65. In addition, the values for the IC50 in assay [2] and in assay [3] were 0.31 µM and 0.24 µM, respectively. Moreover, the inhibition at 4 µM in assay [4] is over 80%.

As for `CC(=O)OCC1=C(C)C[C@H]([C@@H](C)[C@H]2CC[C@H]3[C@@H]4C[C@@H](OC(C)=O)[C@@]5(O)CC=CC(=O)[C@]5(C)[C@H]4CC[C@]23C)OC1=O`, the fold change (FC) in assay [1] came to 0. Moreover, in assay [3], the IC50 was over 10 µM.

As for `CC1=C(COS(=O)(=O)O)C(=O)O[C@@H]([C@@H](C)[C@H]2CC[C@H]3[C@@H]4C[C@H]5O[C@]56[C@@H](O)C=CC(=O)[C@]6(C)[C@H]4CC[C@]23C)C1`, the fold change (FC) in assay [1] stood at 0.2. The half-maximal inhibitory concentration (IC50) in assay [3] turned out to be 3.32 µM.

Turning to `CC1=C(CO)C(=O)O[C@@H]([C@@H](C)[C@H]2C[C@@H](O)[C@H]3[C@@H]4C[C@H]5O[C@]56[C@@H](O)C=CC(=O)[C@]6(C)[C@H]4CC[C@@]32C)C1`, the fold change (FC) in assay [1] stood at 0. This compound displayed an IC50 in assay [3] of 3.83 µM.

Regarding `CC1=C(CO)C(=O)O[C@@H]([C@@H](C)[C@H]2CC[C@H]3[C@@H]4C[C@@H](O)[C@@]5(O)CC=CC(=O)[C@]5(C)[C@H]4CC[C@]23C)C1` [JABOROSALACTONE D], the fold change (FC) in assay [1] amounted to 0. In assay [3], the IC50 was over 10 µM.

As to `CC1=C(CO)C(=O)O[C@@H]([C@@H](C)[C@H]2CC[C@H]3[C@@H]4C[C@H]5O[C@]56[C@@H](O)[C@@H](O)CC(=O)[C@]6(C)[C@H]4CC[C@]23C)C1` [VISCOSALACTONE B], the fold change (FC) in assay [1] came to 0. Also, in assay [3], the IC50 was over 10 µM.

Take `CC1=C(COS(=O)(=O)O)C(=O)O[C@@H]([C@@H](C)[C@H]2CC[C@H]3[C@@H]4C[C@H]5O[C@]56[C@@H](OS(=O)(=O)O)C=CC(=O)[C@]6(C)[C@H]4CC[C@]23C)C1`: the fold change (FC) in assay [1] was determined as 0. Further, in assay [3], the IC50 was over 10 µM.

As to `CC(=O)OCC1=C(C)C[C@H]([C@@H](C)[C@H]2CC[C@H]3[C@@H]4C[C@H]5O[C@]56[C@@H](OC(C)=O)C=CC(=O)[C@]6(C)[C@H]4C[C@@H](OC(C)=O)[C@]23C)OC1=O`, the Activity entry in assay [1] was “Dose-dependent effect”. For the same compound, the fold change (FC) in assay [1] stood at 3.31. In addition, the IC50 in assay [2] was found to be 0.28 µM; in assay [3], 0.18 µM. Moreover, the inhibition at 4 µM in assay [4] is over 80%.

`CC1=C(C)C(=O)O[C@@H]([C@@H](C)[C@H]2CC[C@H]3[C@@H]4C[C@H]5O[C@]56[C@@H](O)C=CC(=O)[C@]6(C)[C@H]4CC[C@]23C)C1`: the fold change (FC) in assay [1] is 0.52. The IC50 in assay [2] was determined as 0.64 µM; in assay [3] it was 0.88 µM. In addition, the inhibition at 4 µM in assay [4] is over 80%.

With `CC1=C(C)C(=O)O[C@@H]([C@](C)(O)[C@H]2CC[C@H]3[C@@H]4[C@@H]5O[C@@H]5[C@@]5(O)CC=CC(=O)[C@]5(C)[C@H]4CC[C@]23C)C1` [WITHANOLIDE A], in assay [1], the fold change (FC) is 0. In assay [3], this compound displayed an IC50 of over 10 µM.

Take `CC1=C(CO)C(=O)O[C@@H]([C@@H](C)[C@H]2CC[C@H]3[C@@H]4C[C@H]5O[C@]56[C@@H](O)C=CC(=O)[C@]6(C)[C@H]4C[C@@H](O)[C@]23C)C1`: in assay [1], the fold change (FC) worked out at 0. The IC50 in assay [3] turned out to be 4.3 µM.

With `CC1=C(CO)C(=O)O[C@@H]([C@@H](C)[C@H]2CC[C@H]3[C@@H]4C[C@H]5O[C@]56C(=O)C=CC(=O)[C@]6(C)[C@H]4CC[C@]23C)C1`, in assay [1], the fold change (FC) was determined as 0.79. In addition, the IC50 in assay [3] was 1.16 µM.

Turning to `CC(C)C[C@@H](C=O)NC(=O)[C@H](CC(C)C)NC(=O)[C@H](CC(C)C)NC(=O)OCc1ccccc1` [MG-132] (Cbz-Leu-Leu-Leu-aldehyde), in assay [1], the fold change (FC) was found to be 0.71. In assay [3], this compound returned an IC50 of 0.17 µM.

Consider `CC1=C(CO)C(=O)O[C@@H]([C@@H](C)[C@H]2CC[C@H]3[C@@H]4C[C@H](O)[C@]5(O)[C@@H](O)C=CC(=O)[C@]5(C)[C@H]4CC[C@]23C)C1`, for which, in assay [1], the fold change (FC) stood at 0. For the same compound, the IC50 in assay [3] was over 10 µM.

As to `CC1=C(CO)C(=O)O[C@@H]([C@@H](C)[C@H]2CC[C@H]3[C@@H]4C[C@H]5O[C@]56[C@@H](O)[C@@H](OS(=O)(=O)O)CC(=O)[C@]6(C)[C@H]4CC[C@]23C)C1`, the fold change (FC) in assay [1] was found to be 0. In assay [3], it took 5.25 µM to reach half-maximal inhibition (IC50).

With `CCCCO[C@H]1CC(=O)[C@]2(C)[C@H]3CC[C@]4(C)[C@@H]([C@H](C)[C@H]5CC(C)=C(CO)C(=O)O5)CC[C@H]4[C@@H]3C[C@H]3O[C@]32[C@H]1O`, in assay [1], the fold change (FC) worked out at 0. In addition, in assay [3], the IC50 amounted to 8.74 µM.

As for `CC1=C(CO)C(=O)OC([C@@H](C)C2CCC3C4C(CC[C@@]32C)[C@@]2(C)C(=O)C=CC[C@]2(O)[C@H]2O[C@@H]42)C1` (stereo partly drawn), the fold change (FC) in assay [1] came to 0. For the same compound, the IC50 in assay [3] was over 10 µM.
